Measurements from ChEMBL document CHEMBL1145502, “Roxithromycin favorably modifies the initial phase of resistance against infection with macrolide-resistant Streptococcus pneumoniae in a murine pneumonia model” (Antimicrob Agents Chemother, 2007).
Values after ≈ are worked out from the molar mass of the structure shown. Active and inactive are the calls of the source. The calls are words filed in the database; no cut-off is given here.

Assays:
Streptococcus pneumoniae [1] = assay: Reduction in Streptococcus pneumoniae NMU112 infection-induced elevation in keratinocyte-derived chemokine level in po dosed CBA/J mouse bronchoalveolar lavage fluid after 8 hrs by sandwich ELISA relative to control; format: functional, organism-based; conditions: Lung
Plasma [2] = assay: Drug level in Streptococcus pneumoniae NMU112 infected CBA/J mouse plasma at 5 mg/kg/day, po after 24 hrs; format: ADME, organism-based; set-up: route oral; conditions: in vivo
How it was run: (§1)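 Oral gavage at 5 mg/kg/day (0.075 mg twice daily, six doses). Plasma and PBS lung homogenates were taken 24, 48 and 72 h after the last dose. Assayed by HPLC-electrochemical detection with an erythromycin internal standard; linear ranges 0.15–10.5 (plasma) and 0.4–11.8 μg/ml (lung). Five mice per time point; mean ± SD.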

Lung [3] = assay: Drug level in Streptococcus pneumoniae NMU112 infected CBA/J mouse lung tissue at 5 mg/kg/day, po after 72 hrs; format: ADME, organism-based; set-up: route oral; conditions: in vivo; how it was run: as §1
Streptococcus pneumoniae [4] = assay: Reduction of pneumolysin production in Streptococcus pneumoniae NMU112 lysates at 5 ug/mL after 12 hrs by Western blot relative to control; format: functional, organism-based
How it was run: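 NMU112 at 5 × 10⁷ CFU/ml in THY cultured with macrolide at 37°C for 12 h, then whole-cell sonicated lysates run on SDS-PAGE and immunoblotted for pneumolysin. Band densitometry as mean % of drug-free culture; two cultures per dose per experiment, three experiments.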

Plasma [5] = assay: Drug level in Streptococcus pneumoniae NMU112 infected CBA/J mouse plasma at 5 mg/kg/day, po after 48 hrs; format: ADME, organism-based; set-up: route oral; conditions: in vivo; how it was run: as §1
Streptococcus pneumoniae [6] = assay: Antimicrobial activity against Streptococcus pneumoniae NMU605 infected CBA/J mouse assessed as animal survival at => 2.5 mg/kg, po relative to control; format: functional, organism-based; set-up: dose 2.5 mg/kg
Plasma [7] = assay: Drug level in Streptococcus pneumoniae NMU112 infected CBA/J mouse plasma at 5 mg/kg/day, po after 72 hrs; format: ADME, organism-based; set-up: route oral; conditions: in vivo; how it was run: as §1
Streptococcus pneumoniae [8] = assay: Inhibition of Streptococcus pneumoniae NMU112 induced MMP7 expression level in po dosed CBA/J mouse assessed as decrease in caseinolytic activity after 6 to 48 hrs relative to control; format: functional, organism-based
How it was run: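 Casein zymography on lung extract (100 μg protein) in 4–16% casein gels. The 19-kDa mature MMP-7 lysis band was scanned by densitometry and expressed as % of infected controls. Five to six mice per time point, three experiments.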

Mus musculus [9] = species: Mus musculus; assay: Reduction of MMP7 expression level in UV rays killed Streptococcus pneumoniae NMU112 infected CBA/J mouse bronchoalveolar lavage fluid relative to control; format: functional, organism-based; conditions: Lung
Streptococcus pneumoniae [10] = assay: Reduction of pneumolysin production in Streptococcus pneumoniae NMU112 infected CBA/J mouse lung lysates after 48 hrs of infection by Western blot relative to control; format: functional, organism-based
How it was run: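 Left lungs (n, 3 per group per time point) homogenised in Tris-HCl pH 7.5 with NaCl and Triton X, then centrifuged. Extract (1 mg protein) immunoprecipitated with anti-PLY on protein G beads, run on SDS-12% PAGE and blotted. Band densitometry expressed as % of control mice after oral pretreatment and intratracheal NMU112 infection.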

Streptococcus pneumoniae [11] = assay: Antimicrobial activity against Streptococcus pneumoniae NMU605; format: functional
How it was run: (§2)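 Broth microdilution MIC (NCCLS method) in Mueller-Hinton broth with 3% lysed horse blood; clinical isolates NMU605 (serotype 3) and NMUP45 (serotype 4).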

Streptococcus pneumoniae [12] = assay: Antimicrobial activity against Streptococcus pneumoniae NMU112 infected in po dosed CBA/J mouse blood assessed as number of colony forming units after 7 days relative to control; format: functional
How it was run: (§3)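 CBA/J mice (28–30 g) dosed by oral gavage twice daily for 3 days, saline as control. Infected 24 h after the last dose with 5 × 10⁴ CFU via the oropharynx under light ketamine/xylazine anesthesia. Blood, lung homogenate and pooled BALF supernatant were plated on agar with 200 μg/ml ERY and incubated about 24 h at 37°C for CFU. Three mice per group per time point, three experiments.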

Lung [13] = assay: Drug level in Streptococcus pneumoniae NMU112 infected CBA/J mouse lung tissue at 5 mg/kg/day, po after 24 hrs; format: ADME, organism-based; set-up: route oral; conditions: in vivo; how it was run: as §1
Streptococcus pneumoniae [14] = assay: Reduction in Streptococcus pneumoniae NMU112 infection induced elevation in syndecan-1 shedding in po dosed CBA/J mouse bronchoalveolar lavage fluid relative to control; format: functional, organism-based; conditions: Lung
How it was run: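 Syndecan-1 ectodomains in 100 μl BALF measured by sandwich ELISA: 281-2 capture antibody, biotinylated 281-2 detection, streptavidin-HRP/TMB, read at 450 nm. Range 2.5–245 ng/ml. Three mice per time point, triplicate, three experiments.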

Streptococcus pneumoniae [15] = assay: Antimicrobial activity against Streptococcus pneumoniae NMU112 infected in po dosed CBA/J mouse lungs assessed as reduction in number of colony forming units after 24 to 48 hr relative to control; format: functional, organism-based; how it was run: as §3
Streptococcus pneumoniae [16] = assay: Reduction in Streptococcus pneumoniae NMU112 infection-induced elevation in keratinocyte-derived chemokine level in po dosed CBA/J mouse lung after 12 hrs by sandwich ELISA relative to control; format: functional, organism-based
How it was run: (§4)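 Lung homogenate in lysis buffer with protease inhibitors, 30 min on ice, spun 12,000 × g 20 min at 4°C. KC or MCP-1 measured by sandwich ELISA, detection limit 2 pg/ml. Three mice per group per time point after infection with 5 × 10⁴ CFU, each sample in triplicate, two experiments.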

Streptococcus pneumoniae [17] = assay: Antimicrobial activity against drug-resistant Streptococcus pneumoniae NMU112 infected CBA/J mouse assessed as median survival time at 10 mg/kg, po relative to control; format: functional
How it was run: (§5)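 Male CBA/J mice, 3-4 weeks old, 28-30 g. Macrolide given by oral gavage in saline for 3 days; RXM, ERY and CLR twice daily at 12-h intervals, AZM once daily. Saline controls. 24 h after the last dose, mice were infected intratracheally with 5 × 10⁴ CFU NMU112 (erm(B)/mef(A)). Kaplan-Meier survival and median survival time, log rank test; 10 mice per group per experiment.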

Mus musculus [18] = species: Mus musculus; assay: Reduction of polymorphonuclear leukocytes in UV rays killed Streptococcus pneumoniae NMU112 infected CBA/J mouse bronchoalveolar lavage fluid relative to control; format: functional, organism-based; conditions: Lung
Streptococcus pneumoniae [19] = assay: Antimicrobial activity against drug-resistant Streptococcus pneumoniae NMU112 infected CBA/J mouse assessed as median survival time at 7.5 mg/kg, po relative to control; format: functional; how it was run: as §5
Streptococcus pneumoniae [20] = assay: Inhibition of Streptococcus pneumoniae NMU112 infection-induced polymorphonuclear leukocytes infiltration in CBA/J mouse lung assessed as MPO activity after 12 hrs relative to control; format: functional, organism-based
How it was run: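 Lungs (n = 4 per group per time point) removed after blood collection, weighed and frozen, then assayed with an MPO kit. Activity given as units per mg protein.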

Streptococcus pneumoniae [21] = assay: Antimicrobial activity against Streptococcus pneumoniae NMU112 infected in po dosed CBA/J mouse blood assessed as number of colony forming units after 5 days relative to control; format: functional; how it was run: as §3
Streptococcus pneumoniae [22] = assay: Increase in Streptococcus pneumoniae NMU112 infection-induced reduction in MCP1 level in po dosed CBA/J mouse lung by sandwich ELISA relative to control
Streptococcus pneumoniae [23] = assay: Antimicrobial activity against Streptococcus pneumoniae NMU112 infected in po dosed CBA/J mouse bronchoalveolar lavage fluid assessed as reduction in number of colony forming units after 24 to 48 hrs relative to control; format: functional, organism-based; conditions: Lung; how it was run: as §3
Streptococcus pneumoniae [24] = assay: Antimicrobial activity against Streptococcus pneumoniae NMU112 infected in po dosed CBA/J mouse blood assessed as number of colony forming units after 6 days relative to control; format: functional; how it was run: as §3
Streptococcus pneumoniae [25] = assay: Antimicrobial activity against drug-resistant Streptococcus pneumoniae NMU112 infected CBA/J mouse assessed as animal survival at 1.25 mg/kg, po; format: functional, organism-based; set-up: dose 1.25 mg/kg; how it was run: as §5
Streptococcus pneumoniae [26] = assay: Inhibition of pneumococcal surface protein A production in Streptococcus pneumoniae NMU112 lysates at 5 ug/mL after 12 hrs by Western blot relative to control; format: functional, organism-based
How it was run: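 Strain NMU112 (5 × 10⁷ CFU/ml in THY) cultured 12 h at 37°C with drug. Sonicated whole-cell lysates run on SDS-PAGE and Western blotted; bands measured by densitometry as % of drug-free culture. Two cultures per dose, three experiments (n = 5–6).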

Streptococcus pneumoniae [27] = assay: Antimicrobial activity against Streptococcus pneumoniae NMU112 infected in po dosed CBA/J mouse blood assessed as number of colony forming units after 4 days relative to control; format: functional; how it was run: as §3
Streptococcus pneumoniae [28] = assay: Antimicrobial activity against Streptococcus pneumoniae NMUP45 infected CBA/J mouse assessed as animal survival at => 5 mg/kg, po relative to control; format: functional, organism-based; set-up: dose 5 mg/kg
Streptococcus pneumoniae [29] = assay: Increase in Streptococcus pneumoniae NMU112 infection-induced reduction in MCP1 level in po dosed CBA/J mouse lung after 12 to 36 hrs by sandwich ELISA relative to control; format: functional, organism-based; how it was run: as §4
Streptococcus pneumoniae [30] = assay: Antimicrobial activity against Streptococcus pneumoniae NMU112; format: functional
How it was run: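 Broth microdilution MIC per NCCLS in Mueller-Hinton broth with 3% lysed horse blood.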

Lung [31] = assay: Drug level in Streptococcus pneumoniae NMU112 infected CBA/J mouse lung tissue at 5 mg/kg/day, po after 48 hrs; format: ADME, organism-based; set-up: route oral; conditions: in vivo; how it was run: as §1
Streptococcus pneumoniae [32] = assay: Antimicrobial activity against Streptococcus pneumoniae NMUP45; format: functional; how it was run: as §2
Streptococcus pneumoniae [33] = assay: Antimicrobial activity against drug-resistant Streptococcus pneumoniae NMU112 infected CBA/J mouse assessed as median survival time at 5 mg/kg, po relative to control; format: functional; how it was run: as §5
Streptococcus pneumoniae [34] = assay: Reduction of pneumococcal surface protein A in Streptococcus pneumoniae NMU112 infected CBA/J mouse lung lysates after 48 hrs by Western blot relative to control; format: functional, organism-based
How it was run: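 Left-lung Triton X extract (1 mg protein) immunoprecipitated with anti-PspA on protein G beads, then run on SDS-12% PAGE and Western blotted. Densitometry given as % of control. Three mice per group per time point.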

SMILES: CC[C@H]1OC(=O)[C@H](C)[C@@H](O[C@H]2C[C@@](C)(OC)[C@@H](O)[C@H](C)O2)[C@H](C)[C@@H](O[C@@H]2O[C@H](C)C[C@H](N(C)C)[C@H]2O)[C@](C)(O)C[C@@H](C)/C(=N\OCOCCOC)[C@H](C)[C@@H](O)[C@]1(C)O [ROXITHROMYCIN]
- Activity (Streptococcus pneumoniae [1]): Active
- Concn (Plasma [2]): 3870 ng/mL
- Concn (Lung [3]): 650 ng/mL
- Activity (Streptococcus pneumoniae [4]): inactive
- Concn (Plasma [5]): 1360 ng/mL
- Activity (Streptococcus pneumoniae [6]): Active
- Concn (Plasma [7]): 540 ng/mL
- Activity (Streptococcus pneumoniae [8]): Active
- Activity (Mus musculus [9]): Active
- Activity (Streptococcus pneumoniae [10]): Active
- MIC (Streptococcus pneumoniae [11]): 0.06 µg/mL (≈ 0.0717 µM)
- log10CFU/ml (Streptococcus pneumoniae [12]): >=5.11
- Concn (Lung [13]): 5220 ng/mL
- Activity (Streptococcus pneumoniae [14]): Active
- Activity (Streptococcus pneumoniae [15]): Active
- Activity (Streptococcus pneumoniae [16]): Active
- MST (Streptococcus pneumoniae [17]): 6.6 days
- Activity (Mus musculus [18]): Active
- MST (Streptococcus pneumoniae [19]): 6.3 days
- Activity (Streptococcus pneumoniae [20]): Active
- log10CFU/ml (Streptococcus pneumoniae [21]): 3.68
- Activity (Streptococcus pneumoniae [22]): Active
- Activity (Streptococcus pneumoniae [23]): Active
- log10CFU/ml (Streptococcus pneumoniae [24]): 4.27
- Activity (Streptococcus pneumoniae [25]): inactive
- Activity (Streptococcus pneumoniae [26]): inactive
- log10CFU/ml (Streptococcus pneumoniae [27]): 2.14
- Activity (Streptococcus pneumoniae [28]): Active
- Activity (Streptococcus pneumoniae [29]): Active
- MIC (Streptococcus pneumoniae [30]): ≥ 256 µg/mL
- Concn (Lung [31]): 2870 ng/mL
- MIC (Streptococcus pneumoniae [32]): 4 µg/mL (≈ 4.78 µM)
- MST (Streptococcus pneumoniae [33]): 5.8 days
- Activity (Streptococcus pneumoniae [34]): Active
